{"source": "ChEMBL document CHEMBL3868590", "about": "“Quambalarine B, a Secondary Metabolite from Quambalaria cyanescens with Potential Anticancer Properties” (J Nat Prod, 2016)", "key": {"[1]": {"assay": "Cytotoxicity against human NALM6 cells assessed as reduction in viable cells measured after 24 hrs by Hoechst-33258 staining-based FACS analysis", "type": "functional, cell-based", "conditions": "NALM-6, 24 h", "method_in_brief": "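Leukemic lines kept in RPMI1640 with 10% FBS, penicillin/streptomycin, 37 °C, 5% CO2. Seeded at 2 × 10^5 cells/mL and exposed 24 h to a range of compound concentrations (DMSO stock); medium and DMSO negative controls. Live fraction taken from Hoechst 33258-negative singlets by flow cytometry. EC50 from five-parameter nonlinear regression.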"}, "NALM-6": {"system": "NALM-6", "assay": "Cytostatic activity against eFluor670-labelled human NALM6 cells assessed as live cells at 2 umol/L measured on day 2 by Hoechst-33258 staining-based FACS analysis (reference value: 97.7%)", "type": "functional"}, "Jurkat [2]": {"system": "Jurkat", "assay": "Inhibition of P70S6K in human Jurkat cells assessed as decrease in C-MYC expression measured after 24 hrs by immunoblot analysis", "type": "cell-based", "method_in_brief": "(§1)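 Cells prepared as for RT-qPCR (7.5 × 10^5 cells/mL). Treated either with the line-specific EC50 concentration over a time course, or 24 h with graded concentrations up to that EC50. Cells washed with phosphatase inhibitors and lysed in RIPA; 40 μg protein per lane on SDS-PAGE, then nitrocellulose. Immunoblotted for C-MYC, P70S6K, p-P70S6K (Ser424) and actin.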"}, "Jurkat [3]": {"system": "Jurkat", "assay": "Inhibition of P70S6K in human Jurkat cells assessed as decrease in c-MYC expression at EC50 up to 24 hrs by immunoblot analysis", "type": "cell-based", "method_in_brief": "as §1"}}, "note": "The source made the active and inactive calls. The calls are words filed in the database; no cut-off is given here."}
{"smiles": "CCCCCC(=O)C1=C(O)C(=O)c2c(O)c(O)cc(O)c2C1=O", "values": [{"measurement": "EC50", "setting": "[1]", "value": 16.7, "unit": "µM"}, {"measurement": "Activity", "setting": "NALM-6", "value": 97.7, "unit": "%"}, {"measurement": "inhibition", "setting": "Jurkat [2]", "value": "Dose-dependent effect"}, {"measurement": "inhibition", "setting": "Jurkat [3]", "value": "Active"}]}
